Laboratory results: ChEMBL document CHEMBL3817747 (J Med Chem, 2016)

Test: Cytotoxicity against MDCK cells after 48 hrs by CellTiter 96 AQueous Non-Radioactive cell proliferation assay
Type: cell-based, Canis lupus familiaris
Settings: dog
Outline: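 MDCK cells (1 × 10^5 cells/mL) exposed to inhibitor without virus, same steps as the antiviral assay: 48 h at 37 °C, 5% CO2, viability by MTS-type reagent, absorbance at 490 nm. CC50 is the 50% cytotoxic concentration. Highest concentration tested was 100 μM.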

SMILES | CC50 at 48 h
CCC(CC)[C@H](NC(C)=O)[C@@H]1C[C@@H](P(=O)(O)O)C[C@H]1NC(=N)N | > 100 µM
CCOP(=O)(O)[C@@H]1C[C@@H]([C@@H](NC(C)=O)C(CC)CC)[C@H](NC(=N)N)C1 | > 100 µM
CCC(CC)[C@H](NC(C)=O)[C@@H]1C=C(P(=O)(O)O)C[C@H]1NC(=N)N | > 100 µM
CCCCCCOP(=O)(O)[C@@H]1C[C@@H]([C@@H](NC(C)=O)C(CC)CC)[C@H](NC(=N)N)C1 | > 100 µM
CCCCCCOP(=O)(O)C1=C[C@@H]([C@@H](NC(C)=O)C(CC)CC)[C@H](NC(=N)N)C1 | > 100 µM
CCOP(=O)(O)[C@H]1C[C@@H](NC(=N)N)[C@H]([C@@H](NC(C)=O)C(CC)CC)[C@@H]1O | > 100 µM
CCCCCCOP(=O)(O)[C@H]1C[C@@H](NC(=N)N)[C@H]([C@@H](NC(C)=O)C(CC)CC)[C@@H]1O | > 100 µM
CCC(CC)[C@H](NC(C)=O)[C@@H]1[C@H](O)[C@@H](P(=O)(O)O)C[C@H]1NC(=N)N | > 100 µM
CCOP(=O)(O)C1=C[C@@H]([C@@H](NC(C)=O)C(CC)CC)[C@H](NC(=N)N)C1 | > 100 µM
CCC(CC)O[C@@H]1C=C(C(=O)O)C[C@H](N)[C@H]1NC(C)=O [OSELTAMIVIR CARBOXYLATE] | > 100 µM
CCC(CC)[C@H](NC(C)=O)[C@@H]1[C@H](O)[C@@H](C(=O)O)C[C@H]1NC(=N)N [PERAMIVIR ANHYDROUS] | > 100 µM
CC(=O)N[C@H]1[C@H]([C@H](O)[C@H](O)CO)OC(C(=O)O)=C[C@@H]1NC(=N)N [ZANAMIVIR] | > 100 µM

Test: Prodrug conversion in rabbit serum assessed as formation of (3R,4R)-[3-((S)-1-Acetamido-2-ethylbutyl)-4-guanidinocyclopent-1-en-1-yl]phosphonic acid at 1 mM at 37 degC after 24 to 96 hrs by HPLC/ESI-HRMS analysis
Type: ADME, Oryctolagus cuniculus
Settings: 1000 µM

SMILES | Drug metabolism
CCOP(=O)(O)C1=C[C@@H]([C@@H](NC(C)=O)C(CC)CC)[C@H](NC(=N)N)C1 | metabolite_notdetected
